{"source": "ChEMBL document CHEMBL1133720", "about": "“Structural studies on bioactive compounds. 32. Oxidation of tyrphostin protein tyrosine kinase inhibitors with hypervalent iodine reagents” (J Med Chem, 2000)", "key": {"Cell line": {"tested_on": "Cell line", "experiment": "Inhibition of proliferation in NCI panel of 60 human cell lines (Range is 20-80 uM)", "format": "functional"}, "[1]": {"biological_target": "Receptor tyrosine-protein kinase erbB-2", "experiment": "Inhibition of c-erbB2 receptor"}, "MCF7 [2]": {"tested_on": "MCF7", "experiment": "(§1) Inhibition of MCF-7 human breast tumor cell proliferation", "format": "functional, cell-based", "how_it_was_run": "(§2)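 Seven-day MTT assay at 250-300 cells/well in RPMI 1640 with 10% FCS. After a 24-h drug-free attachment at 37 °C/5% CO₂, drug was added at 1 nM-100 µM (final DMSO <0.25%). MTT was added at a final 400 µg/mL for 4 h, formazan was dissolved in DMSO-glycine (4:1) and absorbance read at 550 nm. IC50 is the mean of at least three experiments.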"}, "MCF7 [3]": {"tested_on": "MCF7", "experiment": "as §1", "format": "functional, cell-based", "how_it_was_run": "as §2", "remark": "listed apart in the source"}, "MCF7 [4]": {"tested_on": "MCF7", "experiment": "Inhibition of TGF-alpha stimulated MCF-7 human breast tumor cell proliferation", "format": "functional, cell-based", "how_it_was_run": "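MCF-7 cells, 5 × 10³/well, were plated in phenol red-free RPMI 1640 with 5% charcoal-stripped FCS and allowed to attach overnight. Growth factor (IGF-I, IGF-II or TGF-α, as the line names) was then added together with drug. Cells grew a further 7 days, and viable cells were counted by MTT. IC50 is the mean of at least three experiments.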"}, "MCF7 [5]": {"tested_on": "MCF7", "experiment": "Inhibition of MCF-7/adr human breast tumor cell proliferation", "format": "functional, cell-based", "how_it_was_run": "as §2"}, "MDA-MB-231": {"tested_on": "MDA-MB-231", "experiment": "Inhibition of MDA-231 human breast tumor cell proliferation", "format": "functional, cell-based", "how_it_was_run": "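MTT assay, 7-day continuous drug exposure. Cells seeded at 250-300 cells/well in RPMI 1640 with 10% FCS and penicillin/streptomycin, attached over 24 h drug-free at 37 °C/5% CO2. Drug range 1 nM-100 µM from DMSO stocks, final DMSO <0.25%. MTT 400 µg/mL final for 4 h, formazan dissolved in DMSO-glycine, absorbance 550 nm. IC50 is the mean of at least three experiments.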"}, "SK-BR-3": {"tested_on": "SK-BR-3", "experiment": "Inhibition of SBBr3 human breast tumor cell proliferation", "format": "functional, cell-based", "how_it_was_run": "as §2"}, "T47D": {"tested_on": "T47D", "experiment": "Inhibition of T47D human breast tumor cell proliferation", "format": "functional, cell-based", "how_it_was_run": "as §2"}, "ZR-75-1": {"tested_on": "ZR-75-1", "experiment": "Inhibition of ZR-75-1 human breast tumor cell proliferation", "format": "functional, cell-based", "how_it_was_run": "as §2"}, "MDA-MB-468": {"tested_on": "MDA-MB-468", "experiment": "Inhibition of MDA-468 human breast tumor cell proliferation", "format": "functional, cell-based", "how_it_was_run": "as §2"}}, "note": "pIC50: −log10 of the molar value."}
{"compound": "N#CC(C#N)=Cc1ccc(Oc2ccccc2)c(I)c1", "values": [{"measurement": "GI50", "setting": "Cell line", "value": 80, "unit": "µM"}]}
{"compound": "COC(=O)/C(C#N)=C/c1ccc(Oc2ccccc2)c(I)c1", "values": [{"measurement": "GI50", "setting": "Cell line", "value": 80, "unit": "µM"}]}
{"compound": "N#C/C(=C\\c1ccc(Oc2ccccc2)c(I)c1)C(N)=O", "values": [{"measurement": "GI50", "setting": "Cell line", "value": 80, "unit": "µM"}]}
{"compound": "COc1cc(/C=C(\\C#N)C(N)=O)cc(Sc2nc3ccccc3s2)c1O", "values": [{"measurement": "pIC50", "setting": "[1]", "value": 6.46}]}
{"compound": "N#C/C(=C\\c1ccc(Oc2ccccc2)c(I)c1)C(=O)NCCCc1ccccc1", "values": [{"measurement": "GI50", "setting": "Cell line", "value": 80, "unit": "µM"}]}
{"compound": "COc1cc(C=C(C#N)C#N)cc(-c2cc(C=C(C#N)C#N)cc(OC)c2O)c1O", "values": [{"measurement": "GI50", "setting": "Cell line", "value": 80, "unit": "µM"}]}
{"compound": "COc1cc(C(C)=O)cc(-c2cc(C(C)=O)cc(OC)c2O)c1O", "values": [{"measurement": "GI50", "setting": "Cell line", "value": 80, "unit": "µM"}]}
{"compound": "COc1cc(/C=C(\\C#N)C(N)=O)cc(-c2cc(/C=C(\\C#N)C(N)=O)cc(OC)c2O)c1O", "values": [{"measurement": "GI50", "setting": "Cell line", "value": 80, "unit": "µM"}]}
{"compound": "COc1cc(/C=C(\\C#N)c2ccccn2)ccc1O", "values": [{"measurement": "pIC50", "setting": "MCF7 [2]", "value": 6.15}, {"measurement": "pIC50", "setting": "MCF7 [3]", "value": 5.57}, {"measurement": "pIC50", "setting": "MCF7 [4]", "value": 5.64}, {"measurement": "pIC50", "setting": "MCF7 [5]", "value": 4.28}, {"measurement": "pIC50", "setting": "MDA-MB-231", "value": 4.29}, {"measurement": "pIC50", "setting": "SK-BR-3", "value": 6.30}, {"measurement": "pIC50", "setting": "T47D", "value": 5.22}, {"measurement": "pIC50", "setting": "ZR-75-1", "value": 5.59}, {"measurement": "pIC50", "setting": "MDA-MB-468", "value": 7.22}]}
{"compound": "COc1cc(C=O)cc(-c2cc(C=O)cc(OC)c2O)c1O", "values": [{"measurement": "GI50", "setting": "Cell line", "value": 80, "unit": "µM"}]}
{"compound": "COC(=O)/C(C#N)=C/c1cc(OC)c(O)c(-c2cc(/C=C(\\C#N)C(=O)OC)cc(OC)c2O)c1", "values": [{"measurement": "GI50", "setting": "Cell line", "value": 80, "unit": "µM"}]}
{"compound": "COC(=O)c1cc(OC)c(O)c(-c2cc(C(=O)OC)cc(OC)c2O)c1", "values": [{"measurement": "GI50", "setting": "Cell line", "value": 80, "unit": "µM"}]}
{"compound": "N#C/C(=C\\c1ccc(Oc2ccccc2)c(I)c1)c1ccccn1", "values": [{"measurement": "pIC50", "setting": "MCF7 [2]", "value": 4.70}, {"measurement": "pIC50", "setting": "MCF7 [3]", "value": 4.38}, {"measurement": "pIC50", "setting": "MCF7 [4]", "value": 4.39}, {"measurement": "pIC50", "setting": "MCF7 [5]", "value": 4.60}, {"measurement": "pIC50", "setting": "MDA-MB-231", "value": 4.40}, {"measurement": "pIC50", "setting": "SK-BR-3", "value": 5.19}, {"measurement": "pIC50", "setting": "T47D", "value": 4.31}, {"measurement": "pIC50", "setting": "ZR-75-1", "value": 4.61}, {"measurement": "pIC50", "setting": "MDA-MB-468", "value": 6.52}]}
{"compound": "COc1cc(/C=C(\\C#N)c2ccccn2)cc(-c2cc(/C=C(\\C#N)c3ccccn3)cc(OC)c2O)c1O", "values": [{"measurement": "GI50", "setting": "Cell line", "value": 80, "unit": "µM"}]}
{"compound": "CCOc1cc(C=C(C#N)C#N)cc(-c2cc(C=C(C#N)C#N)cc(OCC)c2O)c1O", "values": [{"measurement": "GI50", "setting": "Cell line", "value": 80, "unit": "µM"}]}
{"compound": "N#C/C(=C\\c1ccc(O)cc1)c1ccccn1", "values": [{"measurement": "pIC50", "setting": "MCF7 [2]", "value": 4.82}, {"measurement": "pIC50", "setting": "MCF7 [3]", "value": 4.13}, {"measurement": "pIC50", "setting": "MCF7 [4]", "value": 4.17}, {"measurement": "pIC50", "setting": "MCF7 [5]", "value": 4.29}, {"measurement": "pIC50", "setting": "MDA-MB-231", "value": 4.39}, {"measurement": "pIC50", "setting": "SK-BR-3", "value": 5.11}, {"measurement": "pIC50", "setting": "T47D", "value": 4.44}, {"measurement": "pIC50", "setting": "ZR-75-1", "value": 4.31}, {"measurement": "pIC50", "setting": "MDA-MB-468", "value": 6.35}]}
{"compound": "COC1=C2C[C@@H](C)C[C@H](OC)[C@H](O)[C@@H](C)/C=C(\\C)[C@H](OC(N)=O)[C@@H](OC)/C=C\\C=C(/C)C(=O)NC(=CC1=O)C2=O", "note": "[GELDANAMYCIN]", "values": [{"measurement": "GI50", "setting": "Cell line", "value": 0.327, "unit": "µM"}]}
